# Laboratory results taken from the RNAGym collection of RNA variant scans (doi:10.1038/s41586-018-0170-7).
# B1: tRNA (parent)
# chain: GUUCCGUUGGCGUAAUGGUAACGCGUCUCCCUCCUAAGGAGAAGACUGCGGGUUCGAGUCCCGUACGGAACG
# Variants of: B1
# Experiment: yeast fitness, log relative to wild type (ln ratio); higher = fitter; tRNA-Arg(CCU), competitive growth, 37 C, 1 M NaCl
# Procedure, shortened: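 In BY4742 missing the chromosomal gene, a combinatorial tRNA-Arg(CCU) variant library was maintained on a HIS3 centromeric plasmid. Selection ran ~6.5 generations (~26.5 h) in SC-HIS 1M NaCl at 37 °C, following 4 generations in SC-HIS at 30 °C, with three outputs per input and variant counts by 125 bp paired-end Illumina sequencing. Fitness is the natural log of a genotype's generations relative to the wild type's, with generations taken as inverse-variance-weighted, OD-scaled log2 output/input frequency.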
row,Variant,yeast fitness (ln)
1,G1A C27U A43C C46U A70G C71U,-0.153
2,G1A C27U A43C C66U A70U C71U,-0.51
3,G1A C66U A69G C71U,-0.515
4,G1A G6A A70U C71U,-0.153
5,G1A C27U A43C A69G C71U,-0.318
6,G1A C27U A70U,-0.112
7,G1A C27U A70G,-0.163
8,G1A G6A A43C C46U C66U A69G A70U,-0.479
9,G1A G6A A43C C46U C66U A69G A70G,-0.184
10,G1A G6A C27U A43C C46U C66U A69G A70G C71U,-0.324
11,G1A G6A A69G A70G C71U,-0.178
12,G1A C27U A43C C66A A69G A70U,-0.391
13,G1A C27U A43C C66A A69G A70G,-0.279
14,G1A C27U C66A A69G A70G C71U,-0.325
15,G1A G6A C27U C46U A70G,-0.208
16,G1A G6A C27U C46U A70U,-0.164
17,G1A G6A A43C A70G C71U,-0.27
18,G1A C27U A43C C46U A69G C71U,-0.109
19,G1A C66U C71U,-0.105
20,G1A G6A C27U C46U A69G A70U C71U,-0.36
21,G1A C27U A43C C46U C66A A69G A70G C71U,-0.305
22,G1A G6A C27U A43C C66U A70U C71U,-0.381
23,G1A G6A A43C C46U A70G,-0.188
24,G1A G6A A43C C46U A70U,-0.206

row,Variant,yeast fitness (ln)
1,G1A G6A C27U A43C C66U A70G,-0.431
2,G1A G6A C27U A43C C66U A70U,-0.304
3,G1A G6A C27U C46U C66A A70G C71U,-0.269
4,G1A G6A C27U A43C C46U C66U A69G C71U,-0.499
5,G1A C27U C66A C71U,-0.159
6,G1A C46U C66A A69G A70U C71U,-0.331
7,G1A G6A C27U C46U C66U A69G A70U C71U,-0.436
8,G1A C27U A43C C46U A70U C71U,-0.29
9,G1A G6A,-0.0503
10,G1A G6A A43C A69G A70G C71U,-0.248
11,G1A C27U C66U A70U,-0.152
12,G1A C27U C66U A70G,-0.176
13,G1A G6A A43C C46U A69G A70G C71U,-0.252
14,G1A C27U C66U C71U,-0.322
15,G1A G6A C27U C46U C66U A69G A70G C71U,-0.698
16,G1A C27U C66U A70G C71U,-0.225
17,G1A G6A C27U C46U C66A C71U,-0.11
18,G1A C27U A43C C46U C66A C71U,-0.231
19,G1A C27U C46U C66U A69G A70U C71U,-0.504
20,G1A C27U A43C C46U C66U A69G A70G C71U,-0.347
21,G1A C46U,-0.0224
22,G1A C27U A43C A69G,-0.138
23,G1A C46U A69G A70G C71U,-0.0298
24,G1A G6A A43C C71U,-0.257

row,Variant,yeast fitness (ln)
1,G1A C27U C66A A69G A70U,-0.19
2,G1A G6A C27U A43C C66U A70G C71U,-0.323
3,G1A C27U A43C C46U A69G A70U C71U,-0.366
4,G1A C27U A43C C66A A69G A70U C71U,-0.431
5,G1A C66U,-0.0546
6,G1A C66A,0.0139
7,G1A G6A A43C C46U C66A A70U,-0.143
8,G1A C66U A69G A70U C71U,-0.364
9,G1A G6A C27U A43C C66U A69G A70G C71U,-0.487
10,G1A C27U A43C A69G A70G,-0.303
11,G1A C27U A43C A69G A70U,-0.389
12,G1A C27U A43C A69G A70U C71U,-0.406
13,G1A G6A A43C C66U A70G C71U,-0.377
14,G1A G6A C27U C46U C66U,-0.421
15,G1A G6A C27U C46U C66U A70G C71U,-0.21
16,G1A C27U C46U C66U A69G A70G C71U,-0.255
17,G1A C27U C46U A70G C71U,-0.0653
18,G1A C66U A69G A70G C71U,-0.217
19,G1A G6A C27U C66A A69G A70G C71U,-0.392
20,G1A G6A C27U C46U C66A A70U C71U,-0.228
21,G1A G6A C27U A43C C46U C66A A69G A70G C71U,-0.302
22,G1A C27U A70U C71U,-0.34
23,G1A C27U A70G C71U,-0.11
24,G1A G6A A69G A70U C71U,-0.247

row,Variant,yeast fitness (ln)
1,G1A G6A A43C A69G A70G,-0.301
2,G1A G6A A43C A69G A70U,-0.224
3,G1A C27U A43C C66U C71U,-0.437
4,G1A C27U A43C C46U,-0.131
5,G1A C27U C46U A69G A70U,-0.118
6,G1A C27U C46U A69G A70G,-0.166
7,G1A C27U C46U C66A A70U,-0.182
8,G1A C27U C46U C66A A70G,-0.213
9,G1A G6A C27U A43C C66A A69G A70G C71U,-0.299
10,G1A G6A A43C C66U A70G,-0.213
11,G1A G6A A43C C66U A70U,-0.374
12,G1A G6A A43C C46U A69G C71U,-0.194
13,G1A C27U C66A A69G A70U C71U,-0.303
14,G1A C46U A69G C71U,-0.00219
15,G1A G6A A43C C66U C71U,-0.144
16,G1A G6A C27U A43C C46U C66U C71U,-0.166
17,G1A G6A C27U C46U C66U A69G A70G,-0.338
18,G1A G6A C27U C46U C66U A69G A70U,-0.468
19,G1A C27U A43C C46U C66U A70U C71U,-0.469
20,G1A C27U A43C C66A C71U,-0.277
21,G1A C27U C46U C66U C71U,-0.454
22,G1A C66A A70U C71U,-0.144
23,G1A C27U C46U C66A A70U C71U,-0.208
24,G1A G6A C27U A43C,-0.204

row,Variant,yeast fitness (ln)
1,G1A G6A A70G C71U,-0.115
2,G1A G6A A43C A69G A70U C71U,-0.503
3,G1A C27U A43C A69G A70G C71U,-0.299
4,G1A C66A A70G,-0.0993
5,G1A C66A A70U,-0.0714
6,G1A G6A C27U A70G C71U,-0.332
7,G1A G6A C27U C46U C66A A69G A70G C71U,-0.145
8,G1A C66A A70G C71U,-0.0638
9,G1A G6A A43C C66A A70U,-0.201
10,G1A G6A A43C C46U A70U C71U,-0.191
11,G1A C27U A43C C46U C66A A69G A70U C71U,-0.415
12,G1A G6A C27U C46U C66U A70U C71U,-0.478
13,G1A C27U C46U,-0.0938
14,G1A C27U C46U C66U A70G C71U,-0.223
15,G1A G6A C27U C46U A70U C71U,-0.258
16,G1A C46U C66U A69G C71U,-0.763
17,G1A C27U C66U A69G C71U,-0.285
18,G1A G6A A43C C46U A69G A70U C71U,-0.473
19,G1A C27U A43C C66U A70U,-0.201
20,G1A C27U A43C C66U A70G,-0.333
21,G1A C27U A43C C46U C66A A70G C71U,-0.211
22,G1A G6A C27U A70G,-0.34
23,G1A G6A C27U A70U,-0.293
24,G1A C46U C66A A70G C71U,-0.11

row,Variant,yeast fitness (ln)
1,G1A C27U A43C C66U A69G A70U C71U,-0.505
2,G1A C27U C46U A69G,-0.304
3,G1A C27U A43C C66U A69G A70G,-0.295
4,G1A C27U A43C C66U A69G A70U,-0.325
5,G1A G6A A43C A69G C71U,-0.335
6,G1A G6A A43C C46U C66U A69G A70U C71U,-0.4
7,G1A G6A C27U C66U A69G A70U C71U,-0.387
8,G1A C27U A43C C46U C71U,-0.0315
9,G1A G6A A43C C46U C66U A70G,-0.194
10,G1A G6A A43C C46U C66U A70U,-0.24
11,G1A C27U C46U C66U,-0.215
12,G1A C27U C46U C66A,-0.151
13,G1A C46U C66U A69G,-0.202
14,G1A C46U C66A C71U,-0.243
15,G1A G6A C27U C66A A70G C71U,-0.473
16,G1A G6A C27U C46U A70G C71U,-0.366
17,G1A C27U A43C C46U C66A,-0.103
18,G1A C27U A43C C46U C66U,-0.199
19,G1A G6A C27U A43C C46U C66U A70G,-0.27
20,G1A G6A C27U A43C C46U C66U A70U,-0.318
21,G1A C66A C71U,-0.113
22,G1A G6A A43C C46U C66U A70U C71U,-0.331
23,G1A G6A C27U A43C A69G A70U C71U,-0.684
24,G1A C27U A69G A70U C71U,-0.421

row,Variant,yeast fitness (ln)
1,G1A C27U A43C C46U A70U,-0.203
2,G1A C27U A43C C46U A70G,-0.147
3,G1A G6A C27U C66U A69G A70G C71U,-0.442
4,G1A C27U A43C C66U A70G C71U,-0.32
5,G1A G6A A43C C46U A69G A70G,-0.251
6,G1A G6A A43C C46U A69G A70U,-0.283
7,G1A C27U A43C,-0.163
8,G1A C66U A70U C71U,-0.212
9,G1A G6A C27U A43C C46U C66A A70U,-0.192
10,G1A C27U A43C C66U A69G A70G C71U,-0.371
11,G1A G6A C27U A43C C46U A70U C71U,-0.263
12,G1A G6A C27U A43C C66U A69G A70U C71U,-0.628
13,G1A C46U C66A A69G A70G,-0.183
14,G1A C46U C66A A69G A70U,-0.0801
15,G1A G6A C27U A69G A70U C71U,-0.504
16,G1A C27U A43C C66A A70G C71U,-0.35
17,G1A C27U A43C C46U C66U A69G A70G,-0.188
18,G1A C27U A43C C46U C66U A69G A70U,-0.4
19,G1A C27U C46U A69G C71U,-0.047
20,G1A G6A C27U A43C C46U C71U,-0.247
21,G1A C27U C46U C66A A69G C71U,-0.168
22,G1A C27U A43C C46U A69G,-0.116
23,G1A C27U A69G A70G C71U,-0.322
